A selection: hits, their analogues and other compounds. The true share with any hit is near 1.9%.
proCasp7 act = counter-screen: procaspase-7 (human) activation; activation, % at 8.5 µM; 0.093% of 330,000 active; recombinant procaspase-7, Ac-DEVD-pNA absorbance 405 nm; D23A/D198A/D206A triple mutant, cannot self-cleave; scale: DMSO 0, 5 µM enzyme 100; AID 463210;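 active means percent activation above the screen-wide mean plus 3 SD, cut at about 25% in these data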
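Replicates: singlicate. Assay system: Procaspase-7 triple mutant (PC-7 D3A). Signal: 405 nm absorbance of p-nitroaniline. Times: 1 h preincubation, 2 h reaction. Buffer or medium: Zinc-free HEPES pH 7.4 with 300 mM NaCl, 0.01% Triton X-100. Also added: DEVD-pNA substrate. Benchmarks: DMSO wells as 0%, DMSO with 5 µM added PC-7 as 100%.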
procasp3 activ = procaspase-3 (human) activation. recombinant procaspase-3 D3A, Ac-DEVD-pNA absorbance 405 nm. activation, % at 8.5 µM. AID 463141. P42574. 0.11% of 330,000 active;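 active means activation above the mean of all tested compounds plus 3 SD, cut at about 21% in these data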;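 further: 0% = DMSO alone and 100% = DMSO wells spiked with extra 5 µM PC-3 D3A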
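Assay system: Procaspase-3 D3A mutant, all three cleavage aspartates alanine. Buffer or medium: Zinc-free HEPES saline buffer with Triton X-100. Times: 1 h compound preincubation, 2 h substrate hydrolysis at 25 °C. Measured by: 405 nm absorbance of p-nitroaniline, reads at 0 and 120 min. Read-out basis: percent activation relative to control range. Replicates: singlicate.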
Arrestin-AP2 inh = human beta-arrestin and AP2 interaction inhibition. inhibition, % at 10 µM. FITC-arrestin peptide / GST-AP2 beads, flow cytometry; AP2 beta2 appendage carries R879A mutation. 0.31% of 340,000 active;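 active means inhibition above a set limit, near 3 SD of compounds lacking own fluorescence, cut at about 54% in these data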;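 further: plate controls were DMSO wells for no effect and 5 µM unlabelled arrestin peptide for full effect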
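System: GST-AP2 R879A glutathione beads; medium: PBS, Tween 20 0.05%, BSA 0.1%; reagent: fluorescein-tagged arrestin peptide at 50 nM final; schedule: pre-incubation 12 min, peptide binding 1 h, room temperature; detection: flow cytometry, FL1 (488/535 nm); read-out: inhibition as reduced fluorescein signal on beads, percent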
PLC-gamma1 inh = blocks human PLC-gamma1 enzyme activity. inhibition, % at 12.2 µM. purified PLC-gamma1, fluorogenic substrate, fluorescence. P19174. 0.84% of 370,000 active; in the data active means inhibition above about 9.5%
PLCb3 inh = inhibitors of human phospholipase C beta3. Purified PLC-beta3, fluorogenic substrate, fluorescence. inhibition, % at 12.2 µM. Q01970. AID 720704. 0.18% of 370,000 active;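 further: 0% = median of compound wells on plate and 100% = full blocker control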
sPLA2-III inh = Inhibits HGIII-sPLA2 liposome hydrolysis, primary screen; AID 743126; QFRET BODIPY PC-A2 liposome hydrolysis, fluorescence; Q9NZ20; 0.56% of 370,000 active; inhibition, % at 12.2 µM;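 active means inhibition above mean plus 3 SD of compounds lying within the high and low control bounds, cut at about 19% in these data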;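 further: 0% = median of test compound wells and 100% = no enzyme DMSO wells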
Target sequence (Q9NZ20 whole entry, looked up): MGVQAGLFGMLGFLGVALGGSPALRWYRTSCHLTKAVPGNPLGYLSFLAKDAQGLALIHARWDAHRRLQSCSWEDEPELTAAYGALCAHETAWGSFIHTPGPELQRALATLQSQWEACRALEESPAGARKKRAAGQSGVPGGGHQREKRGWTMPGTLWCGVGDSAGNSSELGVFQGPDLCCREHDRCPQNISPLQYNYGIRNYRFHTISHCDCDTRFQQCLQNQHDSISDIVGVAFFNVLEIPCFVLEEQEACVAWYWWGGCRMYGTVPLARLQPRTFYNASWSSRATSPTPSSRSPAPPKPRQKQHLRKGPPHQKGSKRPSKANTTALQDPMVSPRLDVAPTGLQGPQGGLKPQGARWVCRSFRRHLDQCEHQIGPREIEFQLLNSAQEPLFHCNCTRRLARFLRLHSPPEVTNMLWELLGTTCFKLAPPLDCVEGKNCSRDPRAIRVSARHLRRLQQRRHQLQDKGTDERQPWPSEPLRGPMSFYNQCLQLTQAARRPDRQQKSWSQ
PLCgamma1 ctr = PLC-gamma1 inhibition, counter-screen for PLC-beta3 hits. shares compounds with PLC-gamma1 inh. purified PLC-gamma1, fluorogenic substrate, fluorescence. inhibition, % at 12.3 µM. 3.1% of 3,300 active. AID 743258; in the data active means inhibition above about 9.5%
PLCb3 confirm = confirmation of human PLC-beta3 inhibitors; shares compounds with PLC-gamma1 inh; purified PLC-beta3, fluorogenic substrate fluorescence; inhibition, % at 12.3 µM; 1% of 3,300 active
Active calls of the source: *; x = not tested or not shown. Unless noted, no stated cut-off is given here; in the data, active means inhibition above about 11%; inactive means the rest.

SMILES | proCasp7 act | procasp3 activ | Arrestin-AP2 inh | PLC-gamma1 inh | PLCb3 inh | sPLA2-III inh | PLCgamma1 ctr | PLCb3 confirm
COc1ccc(Cl)cc1NC(=O)COC(=O)C1CC1 | -3.1 | -0.5 | -3.2 | -2.6 | 0.0 | 3.2 | x | x
COc1ccc(-c2nnc(SC(C)C(=O)Nc3nccs3)n2Cc2ccccc2)cc1OC (stereo not drawn) | 0.9 | -5.2 | 2.8 | 9.8* | 1.8 | -13.0 | -4.8 | -3.5
Cc1cnn(Cc2ccccc2)c1N | 8.5 | 4.9 | 5.0 | 10.5* | 7.5 | 8.3 | -8.7 | -4.3
O=C1[C@H](Cc2ccccc2)NCCCC[C@@H](c2ccc(Cl)cc2)N1Cc1ccccc1 | x | x | 18.8 | 16.2* | 1.4 | 2.1 | 0.8 | 2.3
COCC(=O)Nc1cc(C)cn(Cc2cccc(C(F)(F)F)c2)c1=O | 4.3 | 4.0 | 0.6 | -5.7 | -2.2 | 11.6 | x | x
Nc1n[nH]c(CO)n1 | x | x | 26.1 | 0.8 | -2.8 | 2.3 | x | x
O=C(NNC(=O)c1csc(-c2cccnc2)n1)c1ccccc1 | 3.1 | 0.8 | 20.9 | 9.6* | -4.7 | -1.9 | -1.9 | 1.1
O=C(Nc1ccc(Br)cc1)c1cnccn1 | 3.7 | 12.3 | 9.9 | -3.5 | -1.6 | 0.0 | x | x
Cc1ccc(C(=O)n2ccc3ccc(-c4ccc5ccn(Cc6ccccc6)c5c4)cc32)cc1 | x | x | x | -60.8 | -84.3 | 3.1 | x | x
Cc1ccc(NC(=O)c2cnccn2)cc1C | 5.9 | 9.6 | 20.4 | 10.8* | -0.6 | 7.7 | 1.2 | -7.3
Nc1nc(Nc2ccccc2F)nc(N2CCOCC2)c1[N+](=O)[O-] | -7.3 | -10.3 | -6.2 | 0.5 | -9.8 | 15.4 | x | x
COc1ccc([N+](=O)[O-])cc1CN1CCN(c2ncc(Cc3ccccc3)cn2)CC1 | x | x | x | -43.8 | 3.5 | -4.5 | x | x
Cc1ccc(NC(=O)CN(C)C(=O)Cc2ccc(Cl)cc2Cl)cc1 | -4.7 | 1.1 | 8.1 | 10.8* | -0.2 | -13.0 | -9.8 | -5.7
C/C=C/C(=O)N1CCC(C(=O)NC2CCCc3ccccc32)CC1 (stereo not drawn) | x | x | x | 1.6 | 2.7 | 1.2 | x | x
CC(C(=O)c1ccc(-c2ccccc2)cc1)[n+]1cccc(NC(=O)c2ccccc2)c1 (stereo not drawn) | 7.4 | 0.9 | -4.8 | 9.7* | 2.4 | 1.4 | 0.5 | -0.1
COc1ccc(C(=O)OCCCN(C)C2CN(Cc3cn(Cc4cccc(F)c4)nn3)S(=O)(=O)C2)cc1OC (stereo not drawn) | x | x | x | 1.1 | 0.9 | -0.6 | x | x
CCOC(=O)NCc1ccc(CNC(=O)OCC)cc1 | 1.1 | -0.2 | -9.0 | -1.1 | 2.9 | -0.8 | x | x
C[N+]1([O-])[C@@H]2Cc3cc4c(cc3[C@@H]1Cc1cc3c(cc12)OCO3)OCO4 (stereo partly drawn) | 9.3 | 2.8 | -3.7 | 1.0 | 11.7* | 12.0 | -1.9 | -4.1
CCOC(=O)[C@]12CCCC=C1N(CCCOC)C(=O)[C@@H]2CC(=O)NCc1ccc(C)o1 | x | x | x | 10.0* | 3.4 | 2.1 | 6.4 | 0.1
COc1cccc(C(=O)Nc2ccc3c(c2)OC[C@H](C)N(C(=O)C2CCCC2)C[C@@H](C)[C@@H](OC)CN(C)C3=O)c1 | x | x | x | 6.2 | -3.0 | 6.9 | x | x
O=[N+]([O-])c1ccc(CS(=O)(=O)c2ncn[nH]2)cc1 | 7.4 | 12.5 | 7.2 | 3.0 | 0.1 | 1.7 | x | x
COc1ccc2sc(C)nc2c1NC(C)=O | 2.3 | -2.6 | 19.0 | 11.8* | 5.0 | 2.4 | -0.7 | 4.4
COc1ccccc1NC(=O)c1cc2c(cc1Cl)N1CCCCCC1=NS2(=O)=O | 9.0 | 1.6 | 25.0 | 12.2* | 10.1 | 7.0 | -4.1 | -0.9
COc1cc(C(=O)Nc2cccc3cccnc23)cc(OC)c1OC | 0.1 | 3.1 | -5.3 | 1.2 | -3.6 | -0.3 | x | x
COc1ccc(N(C)C(=O)c2sc(Cl)nc2C)cc1 | 6.0 | 4.7 | 21.0 | 3.6 | -2.5 | 3.3 | x | x
SMILES | proCasp7 act | procasp3 activ | Arrestin-AP2 inh | PLC-gamma1 inh | PLCb3 inh | sPLA2-III inh | PLCgamma1 ctr | PLCb3 confirm
COc1ccc(/C=N/NC(=S)Nc2ccccc2)cc1COc1ccc(F)cc1 | -9.2 | -12.7 | 25.6 | 11.3* | 15.8* | -0.9 | -11.3 | -9.6
CN(Cc1nc2ccccc2[nH]1)C(=O)C1CCC(=O)N(C2CCCC2)C1 (stereo not drawn) | -5.2 | 2.2 | -3.1 | 9.8* | -2.4 | 0.5 | -1.4 | 1.6
CCc1nc2ccc(Cc3ccc4nc(CC)[nH]c4c3)cc2[nH]1 | -3.9 | 3.4 | 10.4 | -3.8 | -5.2 | -6.5 | x | x
CCN(Cc1cn(Cc2ccccc2)nn1)S(=O)(=O)c1ccc(N2CCCC2)cc1Br | x | x | x | 2.1 | -1.9 | -10.1 | x | x
OC(CN1CCCCC1)CN1CCCCC1 | 1.1 | -0.9 | 17.9 | 11.0* | -94.8 | -4.7 | -3.4 | 0.2
COC(=O)[C@]12C[C@H](CC(=O)NCCc3ccccc3OC)C(=O)N(Cc3ccc4c(c3)OCO4)C1=C[C@H](C(C)(C)C)O[C@@H]2C | x | x | x | -3.1 | 2.4 | -7.0 | x | x
